Compound activity (PubChem)
A selection: hits, their analogues and other compounds. The true share with any hit is near 4.1%.
Autophagy HCS – autophagy modulators in MEF cells, primary screen, imaging, high-content, MEF GFP-LC3; MEF GFP-LC3 puncta imaging; test concentration mostly 10 µM; calls only at 10 µM (by protocol); actives 0.98% (n = 190,000);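 active = percentage of spot-positive cells more than 3 SD above its plate mean, without a fluorescence outlier flag or 80% toxicity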
Dynein cargo inh – inhibitors of GR-EGFP nuclear translocation, primary screen, dynein cargo transport inhibitor project, imaging, high-content, 3617.4 mouse cells. test concentration mostly 20 µM; stimulated with dexamethasone, 1 µM; hits give low values. z-score, hits read low. actives 0.47% (n = 220,000);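 active = plate z-score of nuclear minus cytoplasmic receptor signal below a set negative limit, without overly bright fluorescence or cell loss, cut at about -3.5 in these data, passing the limit was not always enough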;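 note: z-score of nuclear minus cytoplasmic ring GR-EGFP intensity difference per well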
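medium = tetracycline-free induction medium containing charcoal-stripped FBS | probe or stimulus = dexamethasone, 1.0 µM final | timing = 48 h induction, then 1 h compound, then 30 min agonist, 37 °C | detection = automated 10x imaging of fixed Hoechst-stained cells | read-out basis = nuclear versus cytoplasmic GR-EGFP signal, averaged per well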
Cl transport mod – KCC2 cotransporter modulators, thallium flux, primary screen, cell-based, HEK293 KCC2, FluoZin-2 fluorescence, MLSMR | Solute carrier family 12 member 5 (Homo sapiens), Q9H2X9 | KCC2 cells, thallium flux FluoZin-2 fluorescence | B-score of Tl+ flux slope (higher = more flux/activation; lower = inhibition) at 10 µM | actives 2.2% (n = 190,000) | AID 1456, 2008;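 active = thallium flux slope and its plate-corrected score both differing from the plate sample mean at a set confidence after two filtering rounds, in either direction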;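 note: slope of fluorescence scaled to starting intensity during 10 to 20 s after thallium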
Target sequence (Q9H2X9 whole entry, looked up): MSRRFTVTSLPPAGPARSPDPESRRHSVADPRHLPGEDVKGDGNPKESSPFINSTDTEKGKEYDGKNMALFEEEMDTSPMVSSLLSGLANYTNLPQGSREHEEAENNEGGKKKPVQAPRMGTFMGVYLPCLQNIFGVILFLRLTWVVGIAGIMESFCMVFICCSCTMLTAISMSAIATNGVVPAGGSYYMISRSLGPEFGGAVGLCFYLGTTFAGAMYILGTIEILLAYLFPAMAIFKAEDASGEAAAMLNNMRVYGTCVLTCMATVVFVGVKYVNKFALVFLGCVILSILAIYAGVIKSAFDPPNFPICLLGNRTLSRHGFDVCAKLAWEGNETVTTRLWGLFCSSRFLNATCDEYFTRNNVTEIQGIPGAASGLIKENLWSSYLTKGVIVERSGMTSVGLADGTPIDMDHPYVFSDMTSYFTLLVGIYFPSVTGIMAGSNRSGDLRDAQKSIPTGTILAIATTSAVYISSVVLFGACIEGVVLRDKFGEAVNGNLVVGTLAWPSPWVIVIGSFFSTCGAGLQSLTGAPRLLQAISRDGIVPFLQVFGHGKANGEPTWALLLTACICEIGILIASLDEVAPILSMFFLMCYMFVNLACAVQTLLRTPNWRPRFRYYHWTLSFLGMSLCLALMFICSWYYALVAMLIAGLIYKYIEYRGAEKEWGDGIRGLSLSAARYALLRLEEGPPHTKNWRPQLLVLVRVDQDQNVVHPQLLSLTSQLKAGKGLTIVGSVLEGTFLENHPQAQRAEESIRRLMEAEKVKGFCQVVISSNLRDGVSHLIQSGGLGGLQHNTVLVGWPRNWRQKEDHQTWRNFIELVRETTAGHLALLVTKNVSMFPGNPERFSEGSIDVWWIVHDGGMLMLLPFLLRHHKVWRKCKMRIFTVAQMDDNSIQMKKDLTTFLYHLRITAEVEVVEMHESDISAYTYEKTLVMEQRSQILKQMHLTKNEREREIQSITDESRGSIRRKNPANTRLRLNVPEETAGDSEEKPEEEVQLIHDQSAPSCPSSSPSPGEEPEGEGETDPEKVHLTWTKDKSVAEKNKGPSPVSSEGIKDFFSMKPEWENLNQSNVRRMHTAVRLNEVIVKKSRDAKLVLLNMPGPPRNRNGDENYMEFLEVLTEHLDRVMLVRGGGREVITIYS
ROMK mod – ROMK potassium channel modulators, primary screen, cell-based, thallium flux, MLSMR library; Tet-inducible ROMK, thallium flux fluorescence; actives lie on both sides; B-score at 10 µM; actives 2% (n = 130,000);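 active = signal ratio slope over the read window, or its plate-corrected B-score, at least 3 SD from the plate mean, either direction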;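 note: B-score of the F/F0 ratio slope over 7 to 12 s after thallium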
Redox H2O2 prof – compounds producing H2O2 with reducing agent – biochemical, NIH compound library profiling, artefact control for MLSCN library redox annotation, primary screen. AID 878, 2007. DTT-dependent redox cycling H2O2, phenol red/HRP absorbance; 100% = 100 µM peroxide control, 0% = buffer. activation, % at 10 µM. actives 0.03% (n = 200,000);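 active = activation of at least 50% relative to the plate's high and low controls in the primary single-dose screen; inactive = activation below 50%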;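 note: compound incubated with DTT at 0.8 mM final as the reducing agent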
ROMK retest – ROMK channel modulator hit retest, confirmation, cell-based, thallium flux, duplicate, resupplied hits; AID 1917, 2009; fluorescence ratio; hits give low values; shares compounds with ROMK mod; actives 54% (n = 3,000); normalized thallium flux (F/F0 slope) at 10 µM;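 active = Flux at 10 µM at least 3 SD below or above vehicle control mean in one or both replicates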
Each line names hits and unclear results; the compound was inactive in the other large screens (follow-up assays come after a bar, where shown).

O=C(COc1cc(Cl)c(Cl)cc1Cl)N1CCN(c2ccccn2)CC1	ROMK mod -3.02 | ROMK retest 0.0658
COc1cc(CNC(C)(C)CO)cc(Br)c1OCc1ccc(Cl)cc1	ROMK mod -5.14 | ROMK retest 0.0564
Cc1c(C(=O)OCCOc2ccc(Br)cc2)sc(=S)n1C	none
CCS(=O)(=O)NCCNc1ccc([N+](=O)[O-])cc1	none (no result: ROMK mod)
CCCCCCCCc1nnc(N)s1	none (no result: Autophagy HCS, ROMK mod, Redox H2O2 prof)
COc1ccccc1-c1nc(COc2ccc(Cl)cc2Cl)no1	none (no result: Autophagy HCS, ROMK mod, Redox H2O2 prof)
N#Cc1cc(C(=O)c2cc(F)ccc2O)cn(-c2nccs2)c1=O	ROMK mod -4.96 | ROMK retest 0.0304
CCOc1cc(/C=C(\C#N)c2[nH]nc(N)c2C#N)ccc1O	ROMK mod 4.79 (no result: Cl transport mod) | ROMK retest inactive
CN(C)c1ccc(/C=N/NC(=O)c2ccc3nc[nH]c3c2)cc1	none (no result: Autophagy HCS, Redox H2O2 prof)
CCCCCCCCOC(=O)c1c(CSC(=N)N)n(C)c2cc(Br)c(OC(C)=O)cc12	none (no result: Autophagy HCS, ROMK mod, Redox H2O2 prof) | ROMK retest inconclusive
Cc1ccc(-c2nc(N)sc2CC(=O)OCC(=O)NCC2CCCO2)cc1 (stereo unspecified)	none (no result: Redox H2O2 prof)
CCOc1ccc(NC(=S)Nc2cc(C)[nH]n2)cc1	none
CCOC(=O)c1cc(-c2ccccc2)n(CC(=O)Nc2ccc(OC)c(OC)c2)c1C	none
CCCCN(CCCC)CCNC(=O)CSCc1ccc(C)cc1	none
CC(=O)Nc1cccc(NC(=O)CSc2nnnn2-c2ccc3c(c2)OCO3)c1	none (no result: Autophagy HCS, Cl transport mod, ROMK mod, Redox H2O2 prof)
Cc1cccn2c(=O)c3cc(C(=O)NC4CCCC4)c(=N)n(C4CCCC4)c3nc12	ROMK mod -2.56 | ROMK retest inconclusive
CNc1nc(OCC(F)(F)F)nc(N2CCN(C34CC5CC(CC(C5)C3)C4)CC2)n1	none
c1ccc(CSc2n[nH]c(-c3ccco3)n2)cc1	ROMK mod 1.99 | ROMK retest inactive
Cc1occc1C(=O)NC1CCCCCC1	ROMK mod 3.09 | ROMK retest inactive
CCCNC(=S)N1CCN(C(c2ccccc2)c2ccccc2)CC1	ROMK mod -3.24 | ROMK retest inactive
Clc1ccc(Cl)c(OCCCCNCc2ccccc2)c1	ROMK mod -3.24 | ROMK retest 0.0656
Cc1c(NC(=O)/C(C#N)=C/c2ccc(-c3ccc(Cl)cc3)o2)c(=O)n(-c2ccccc2)n1C	ROMK mod -2.61 | ROMK retest inactive
CCCCCCC(=O)N/N=C/Cc1ccccc1	none (no result: ROMK mod)
CCN(CC)C(=O)CSc1nc2sc(C)c(C)c2c(=O)[nH]1	none (no result: ROMK mod) | ROMK retest inactive
S=C1NCCOCCOCCOCCNC(=S)N2CCOCCOCCN1CCOCCOCC2	none (no result: Cl transport mod)
CCOc1ccc2ccccc2c1/C=N/NC(=O)CNC(=O)C(c1ccccc1)c1ccccc1	none
CCCNC(=S)Nc1cccc(C(F)(F)F)c1	none | ROMK retest inconclusive
COc1ccc(Cn2c(=O)c3[nH]cnc3n(-c3ccc(C)cc3)c2=O)cc1	none (no result: Autophagy HCS, Redox H2O2 prof)
COC(=O)c1cnn(-c2ccc(F)cc2F)c1/C=N/NC(N)=S	none (no result: Autophagy HCS, Redox H2O2 prof)
CC(=O)OCCCNc1cc(Sc2nc3ccccc3s2)c2nonc2c1[N+](=O)[O-]	none (no result: ROMK mod)
COc1ccc(N2CCN(CC(O)COCCOc3ccc(Br)cc3)CC2)cc1 (stereo unspecified)	ROMK mod -2.39 | ROMK retest 0.0578
Cc1cc(Cl)c(OCCCNCc2ccccc2)c(Br)c1	ROMK mod -5.18 | ROMK retest 0.0529
O=C(COC(=O)/C=C/c1ccc([N+](=O)[O-])cc1)NCc1ccc2c(c1)OCO2	none (no result: Autophagy HCS, ROMK mod, Redox H2O2 prof) | ROMK retest inactive
CNc1sc(C(=O)c2cccs2)c(N)c1-c1nc2ccccc2s1	none (no result: ROMK mod)
O=C(COC(=O)/C=C/c1ccc(S(=O)(=O)N2CCOCC2)cc1)NC1CCCCCCC1	none
C/C(=N/NC(=O)CNc1ccc(Cl)cc1C)c1ccc(C)cc1	ROMK mod 11.9 | ROMK retest inactive
CCOc1ccc(OCC)c(NC(=O)CCCN2C(=S)NC(C)(C)CC2C)c1 (stereo unspecified)	none
O=C(c1cccc([N+](=O)[O-])c1)c1ccccn1	none (no result: Autophagy HCS, ROMK mod, Redox H2O2 prof) | ROMK retest inconclusive
O=C(COC(=O)C1(c2cccc(F)c2)CCCC1)NCc1ccc2c(c1)OCO2	none (no result: ROMK mod)
O=C(NCCCCc1ccccc1)C1CC(c2cccc([N+](=O)[O-])c2)=NO1 (stereo unspecified)	none (no result: ROMK mod)
O=C1N/C(=C\c2ccc(O)cc2)C(O)=C1C=NCc1ccccc1	ROMK mod 2.13 | ROMK retest inactive
CCOC(=O)NNC(=O)C1CCC(C)CC1 (stereo unspecified)	none
CCC(C)NC(=S)N1CCN(C)CC1 (stereo unspecified)	none
COCCn1c(SCCCc2ccccc2)nc2c1c(=O)[nH]c(=O)n2C	none (no result: ROMK mod)
COc1cc(C(=O)N(c2ccc(C)c(C)c2)C2C=CS(=O)(=O)C2)cc(OC)c1OC (stereo unspecified)	none
O=C(CNC(=O)c1ccc(F)cc1)Nc1ccccc1C(F)(F)F	none (no result: Autophagy HCS, ROMK mod, Redox H2O2 prof)
COc1ccc2c(c1)NC(c1ccc(N(C)C)cc1)c1cccn1-2 (stereo unspecified)	none (no result: Autophagy HCS, ROMK mod, Redox H2O2 prof)
O=C(Nc1ccccc1)N1CCN(Cc2ccc(Cl)cc2)CC1	none (no result: ROMK mod)
Cc1ccc(C)c(NC(=O)/C(C#N)=C/c2ccc(Sc3nncn3C)c([N+](=O)[O-])c2)c1	ROMK mod -3.11 | ROMK retest 0.0604
CCOC(=O)c1c(CSC(=N)N)n(-c2ccc(Br)cc2)c2cc(Br)c(OC(C)=O)cc12	ROMK mod -5.21 | ROMK retest 0.0451
COC(=O)C1=C(C)NC(=O)/C1=C\N(C)C	none
CCn1cc(C(=O)Nc2cccc(C)c2)c(=O)c2ccc(C)nc21	none
CN(C)CCNC(=O)c1ccc(Sc2ccc(Br)cc2)c([N+](=O)[O-])c1	ROMK mod -2.77 | ROMK retest 0.063
CCOc1nc(NC(=O)NS(=O)(=O)c2cccc(Cl)c2)nc(-c2ccccc2)n1	none
Cc1ccc(-n2ncc3c(NCc4cccnc4)ncnc32)c(C)c1	none | ROMK retest 0.0665
COc1ccc(CCn2c(SCCN3CCCCC3)nc3ccccc3c2=O)cc1OC	none
C=CCOc1c(Br)cc(/C=N/O)cc1OCC	ROMK mod -3.78 | ROMK retest 0.0574
CCOC(=O)C1=C(N)OC2=C(C(=O)CC(C)(C)C2)C1c1cc(CSc2nnnn2C)cs1 (stereo unspecified)	ROMK mod -4.09 | ROMK retest inconclusive
